Legend:
[1] = organism: Homo sapiens; assay: (§1) Selectivity ratio of EC50 for mGlu8 (unknown origin) expressed in HEK293 cells coexpressing chimeric Gq/i protein assessed as increase in intracellular calcium accumulation to EC50 for mGlu4 (unknown origin) expressed in HEK293 cells coexpressing chimeric Gq/i protein assessed as increase in intracellular calcium accumulation; assay type: cell-based
Method in brief: (§2)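 Ratio of mGlu8 EC50 to mGlu4 EC50, both from the same functional assay. Both receptors were co-expressed in HEK293 cells with chimeric G-protein and EAAT3 and read by 3H-IP accumulation or by Fluo-4 Ca2+ release.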

[2] = biological target: T1, Metabotropic glutamate receptor 8 (Homo sapiens, UniProt O00222); assay: Agonist activity at mGlu8 (unknown origin) expressed in HEK293 cells coexpressing chimeric Gq/i protein assessed as increase in intracellular calcium accumulation by Fluo-4 AM dye based fluorescence assay; assay type: functional, cell-based
[3] = biological target: Metabotropic glutamate receptor 4 (Homo sapiens, UniProt Q14833); assay: Agonist activity at mGlu4 (unknown origin) expressed in HEK293 cells coexpressing chimeric Gq/i protein assessed as increase in intracellular calcium accumulation by Fluo-4 AM dye based fluorescence assay; assay type: functional, cell-based
[4] = biological target: T1, Metabotropic glutamate receptor 8; assay: Agonist activity at mGlu8 (unknown origin) expressed in HEK293 cells coexpressing chimeric Gq/i protein assessed as [3H]inositol phosphate accumulation after 30 mins by scintillation and luminescence counting method; assay type: functional, cell-based
Method in brief: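 Receptor transiently co-expressed in HEK293 cells (electroporation) with chimeric G-protein and glutamate transporter EAAT3. Cells labelled overnight with 3H-myoinositol, stimulated with agonist 30 min, lysed 1 h in cold 0.1 M formic acid. 3H-IP isolated on Dowex ion exchange and counted. IP expressed relative to IP plus membrane radioactivity. Points in triplicate; EC50 from Hill-equation fit.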

[5] = organism: Homo sapiens; assay: as §1, with “[3H]inositol phosphate” for “increase in intracellular calcium”; assay type: cell-based; method in brief: as §2
[6] = biological target: Metabotropic glutamate receptor 6 (Homo sapiens, UniProt O15303); assay: Agonist activity at mGlu6 (unknown origin) expressed in HEK293 cells coexpressing chimeric Gq/i protein assessed as increase in intracellular calcium accumulation by Fluo-4 AM dye based fluorescence assay; assay type: functional, cell-based
[7] = biological target: Metabotropic glutamate receptor 7 (Homo sapiens, UniProt Q14831); assay: Agonist activity at mGlu7 (unknown origin) expressed in HEK293 cells coexpressing chimeric Gq/i protein assessed as increase in intracellular calcium accumulation by Fluo-4 AM dye based fluorescence assay; assay type: functional, cell-based
Chain of Metabotropic glutamate receptor 7 (Q14831 whole entry): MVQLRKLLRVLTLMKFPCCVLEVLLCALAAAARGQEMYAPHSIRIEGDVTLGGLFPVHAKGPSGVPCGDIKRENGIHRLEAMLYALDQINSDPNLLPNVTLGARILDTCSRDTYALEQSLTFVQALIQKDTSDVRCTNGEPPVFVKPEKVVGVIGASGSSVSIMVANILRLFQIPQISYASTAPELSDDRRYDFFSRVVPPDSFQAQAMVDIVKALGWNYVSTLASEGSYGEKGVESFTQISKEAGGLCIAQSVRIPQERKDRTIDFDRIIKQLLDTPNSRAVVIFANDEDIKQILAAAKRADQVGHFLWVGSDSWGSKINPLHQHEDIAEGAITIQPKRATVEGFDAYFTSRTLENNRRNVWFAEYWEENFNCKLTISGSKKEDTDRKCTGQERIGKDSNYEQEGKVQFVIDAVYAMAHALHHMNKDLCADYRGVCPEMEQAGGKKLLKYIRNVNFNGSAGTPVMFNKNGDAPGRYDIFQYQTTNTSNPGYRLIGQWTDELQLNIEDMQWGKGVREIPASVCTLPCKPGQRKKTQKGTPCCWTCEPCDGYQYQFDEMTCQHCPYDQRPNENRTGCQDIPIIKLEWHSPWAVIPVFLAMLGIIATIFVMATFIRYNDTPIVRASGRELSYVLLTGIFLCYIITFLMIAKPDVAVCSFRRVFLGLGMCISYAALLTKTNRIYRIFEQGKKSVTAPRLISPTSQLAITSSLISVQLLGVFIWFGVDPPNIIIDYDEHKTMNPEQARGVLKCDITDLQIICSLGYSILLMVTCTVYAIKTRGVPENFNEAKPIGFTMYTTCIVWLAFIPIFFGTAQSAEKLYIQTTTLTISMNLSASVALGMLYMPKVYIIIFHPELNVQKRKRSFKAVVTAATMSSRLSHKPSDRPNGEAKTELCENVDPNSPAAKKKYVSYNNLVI

Chain of Metabotropic glutamate receptor 6 (O15303 whole entry): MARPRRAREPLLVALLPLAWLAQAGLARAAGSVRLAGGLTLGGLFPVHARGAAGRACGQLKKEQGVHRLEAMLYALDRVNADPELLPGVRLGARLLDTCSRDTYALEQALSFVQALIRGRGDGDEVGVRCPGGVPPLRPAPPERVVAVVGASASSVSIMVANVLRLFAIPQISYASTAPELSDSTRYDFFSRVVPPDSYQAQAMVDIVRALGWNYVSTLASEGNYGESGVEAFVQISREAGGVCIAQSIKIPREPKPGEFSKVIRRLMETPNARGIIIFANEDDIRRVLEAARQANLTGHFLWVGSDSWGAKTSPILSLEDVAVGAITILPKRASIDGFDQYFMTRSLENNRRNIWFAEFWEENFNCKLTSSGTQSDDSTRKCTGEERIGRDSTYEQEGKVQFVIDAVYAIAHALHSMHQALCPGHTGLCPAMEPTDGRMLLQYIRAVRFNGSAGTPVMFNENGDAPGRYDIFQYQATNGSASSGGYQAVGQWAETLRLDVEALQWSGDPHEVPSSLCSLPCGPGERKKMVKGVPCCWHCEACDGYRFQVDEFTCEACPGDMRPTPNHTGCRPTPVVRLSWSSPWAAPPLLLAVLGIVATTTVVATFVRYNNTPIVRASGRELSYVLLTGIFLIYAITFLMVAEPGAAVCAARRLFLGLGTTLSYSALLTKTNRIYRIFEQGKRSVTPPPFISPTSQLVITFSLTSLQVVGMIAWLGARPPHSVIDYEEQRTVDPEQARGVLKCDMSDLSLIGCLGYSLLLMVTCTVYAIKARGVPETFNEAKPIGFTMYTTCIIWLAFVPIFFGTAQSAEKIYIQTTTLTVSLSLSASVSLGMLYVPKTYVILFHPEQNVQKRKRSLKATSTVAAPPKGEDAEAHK
T1 sequence (O00222 whole entry): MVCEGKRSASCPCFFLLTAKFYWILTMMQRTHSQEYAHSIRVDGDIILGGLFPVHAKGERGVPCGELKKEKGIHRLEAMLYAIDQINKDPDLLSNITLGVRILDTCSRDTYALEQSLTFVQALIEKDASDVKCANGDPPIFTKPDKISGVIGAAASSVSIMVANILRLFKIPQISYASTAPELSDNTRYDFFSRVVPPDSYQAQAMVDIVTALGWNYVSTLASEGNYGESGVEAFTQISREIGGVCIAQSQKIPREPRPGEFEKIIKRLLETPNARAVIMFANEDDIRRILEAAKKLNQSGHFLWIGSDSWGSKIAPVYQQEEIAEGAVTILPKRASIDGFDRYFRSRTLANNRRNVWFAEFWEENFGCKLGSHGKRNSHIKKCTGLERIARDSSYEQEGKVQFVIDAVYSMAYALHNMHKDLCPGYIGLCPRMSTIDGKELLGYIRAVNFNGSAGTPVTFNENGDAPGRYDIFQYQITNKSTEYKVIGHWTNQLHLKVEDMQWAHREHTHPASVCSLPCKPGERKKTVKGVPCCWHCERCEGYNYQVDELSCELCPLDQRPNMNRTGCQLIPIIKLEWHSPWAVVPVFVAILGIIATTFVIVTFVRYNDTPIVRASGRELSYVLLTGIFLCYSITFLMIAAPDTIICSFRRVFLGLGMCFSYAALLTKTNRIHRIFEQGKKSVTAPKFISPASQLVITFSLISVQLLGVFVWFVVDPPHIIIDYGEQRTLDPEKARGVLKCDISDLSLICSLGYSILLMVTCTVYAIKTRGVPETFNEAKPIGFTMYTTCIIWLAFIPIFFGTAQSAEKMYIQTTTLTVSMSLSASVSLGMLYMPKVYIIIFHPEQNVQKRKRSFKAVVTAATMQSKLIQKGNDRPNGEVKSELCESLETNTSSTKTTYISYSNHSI
Chain of Metabotropic glutamate receptor 4 (Q14833 whole entry): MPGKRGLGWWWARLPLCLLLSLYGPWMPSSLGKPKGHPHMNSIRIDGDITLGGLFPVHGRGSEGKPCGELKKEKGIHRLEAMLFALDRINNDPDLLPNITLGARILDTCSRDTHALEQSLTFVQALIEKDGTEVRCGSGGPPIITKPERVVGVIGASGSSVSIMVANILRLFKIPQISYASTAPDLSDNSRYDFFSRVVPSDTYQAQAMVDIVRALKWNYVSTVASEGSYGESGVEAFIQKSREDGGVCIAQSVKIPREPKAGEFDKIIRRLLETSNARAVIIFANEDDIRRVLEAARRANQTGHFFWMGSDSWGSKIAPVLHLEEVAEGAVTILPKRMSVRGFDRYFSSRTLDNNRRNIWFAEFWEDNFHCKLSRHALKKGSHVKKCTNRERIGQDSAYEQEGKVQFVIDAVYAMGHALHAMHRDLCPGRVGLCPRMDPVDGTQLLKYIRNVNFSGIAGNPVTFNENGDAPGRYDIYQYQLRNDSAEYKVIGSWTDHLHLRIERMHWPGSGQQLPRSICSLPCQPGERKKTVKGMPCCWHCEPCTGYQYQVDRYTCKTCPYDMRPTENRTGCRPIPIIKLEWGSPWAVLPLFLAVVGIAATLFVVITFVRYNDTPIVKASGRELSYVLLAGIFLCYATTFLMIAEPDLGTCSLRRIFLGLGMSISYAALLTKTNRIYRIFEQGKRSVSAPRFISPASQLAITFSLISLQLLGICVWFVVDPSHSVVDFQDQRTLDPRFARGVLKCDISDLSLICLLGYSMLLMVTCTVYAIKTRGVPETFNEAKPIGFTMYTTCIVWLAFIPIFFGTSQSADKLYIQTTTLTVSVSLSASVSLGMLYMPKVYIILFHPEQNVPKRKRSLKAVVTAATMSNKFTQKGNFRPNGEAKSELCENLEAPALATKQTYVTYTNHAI

SMILES	Ratio EC50 [1]	EC50 [2] [µM]	EC50 [3] [µM]	EC50 [4] [µM]	Ratio EC50 [5]	EC50 [6] [µM]	EC50 [7] [µM]
N[C@@H](CCP(=O)(O)C(O)c1c[nH]c2ncccc12)C(=O)O (some centres undefined)	2	6.9	3.4				
N[C@@H](CCP(=O)(O)Cc1cccc(C(=O)O)c1)C(=O)O			> 100	511	2.4		
N[C@@H](CCP(=O)(O)C(O)c1c([N+](=O)[O-])cccc1[N+](=O)[O-])C(=O)O (some centres undefined)				2.9	1.7		
N[C@@H](CCP(=O)(O)C(O)c1ccc([N+](=O)[O-])cc1[N+](=O)[O-])C(=O)O (some centres undefined)				4.6	3.1		
COc1cc(CP(=O)(O)CC[C@H](N)C(=O)O)cc([N+](=O)[O-])c1O	1.5	28	19				
N[C@@H](CCP(=O)(O)C(NCc1ccccc1)c1cccc([N+](=O)[O-])c1)C(=O)O (some centres undefined)	1.2	29.7	25.3				
COc1cc([C@H](O)P(=O)(O)CC[C@H](N)C(=O)O)cc([N+](=O)[O-])c1O		26	4.4			2.4	100
N[C@@H](CCP(=O)(O)C(O)c1ccc(C(F)(F)F)o1)C(=O)O (some centres undefined)				5.2	3.1		
N[C@@H](CCP(=O)(O)C(O)c1c(F)c(F)c(F)c(F)c1F)C(=O)O (some centres undefined)	1.4	7.6	5.6	18.5	3.7	30	> 100
N[C@@H](CCP(=O)(O)C(O)c1cc(F)c(O)c([N+](=O)[O-])c1)C(=O)O (some centres undefined)	12	23.4	1.95			1.07	51.2
COc1ccc([C@@H](O)P(=O)(O)CC[C@H](N)C(=O)O)cc1[N+](=O)[O-]	1.2	2.5	2			4.5	> 100
N[C@@H](CCP(=O)(O)C(O)c1cc([N+](=O)[O-])cc([N+](=O)[O-])c1O)C(=O)O (some centres undefined)				4.5	1.9		
COc1cc([C@@H](O)P(=O)(O)CC[C@H](N)C(=O)O)cc([N+](=O)[O-])c1O		18	0.72			1.1	63
N[C@@H](CCP(=O)(O)[C@@H](O)c1cccc([N+](=O)[O-])c1)C(=O)O		1.3	0.32			3.2	> 100
N[C@@H](CCP(=O)(O)C(NCCc1ccccc1)c1cccc([N+](=O)[O-])c1)C(=O)O (some centres undefined)	1.6	7.2	4.41				
COc1ccc([C@H](O)P(=O)(O)CC[C@H](N)C(=O)O)cc1[N+](=O)[O-]	1.3	2.2	1.7			3.9	> 100
N[C@@H](CCP(=O)(O)C(O)c1ccc(O)c(C(=O)O)c1)C(=O)O (some centres undefined)	2.5	40	15.8				
CS(=O)(=O)c1ccc(C(O)P(=O)(O)CC[C@H](N)C(=O)O)cc1 (some centres undefined)		> 100	59			> 100	> 100
N[C@@H](CCP(=O)(O)C(O)c1ccc([N+](=O)[O-])c(O)c1)C(=O)O (some centres undefined)				19.8	8.7		
N[C@@H](CCP(=O)(O)C(O)c1cc([N+](=O)[O-])cc([N+](=O)[O-])c1)C(=O)O (some centres undefined)				6.6	4.5		
CC(=O)c1ccc(C(O)P(=O)(O)CC[C@H](N)C(=O)O)cc1 (some centres undefined)				14	1.8		
N[C@@H](CCP(=O)(O)C(O)c1coc(C(=O)O)c1)C(=O)O (some centres undefined)				9.2	4.6		
CCOc1cc([C@@H](O)P(=O)(O)CC[C@H](N)C(=O)O)cc([N+](=O)[O-])c1O	4.4	22	5.1				
N[C@@H](CCP(=O)(O)C(O)c1ccnc(O)c1)C(=O)O (some centres undefined)	1.9	81	42				
N[C@@H](CCP(=O)(O)Cc1ccc(O)c([N+](=O)[O-])c1)C(=O)O	11	277	24			> 100	> 100
N[C@@H](CCP(=O)(O)[C@@H](O)c1cc(F)c(O)c([N+](=O)[O-])c1)C(=O)O	1.8	17.1	9.77			10.2	53.8
N[C@@H](CCP(=O)(O)C(O)c1ccc(O)cc1)C(=O)O (some centres undefined)	3.2	25	7.7				

SMILES	Ratio EC50 [1]	EC50 [2] [µM]	EC50 [3] [µM]	EC50 [4] [µM]	Ratio EC50 [5]	EC50 [6] [µM]	EC50 [7] [µM]
CCOc1cc([C@H](O)P(=O)(O)CC[C@H](N)C(=O)O)cc([N+](=O)[O-])c1O	1	6.5	6.4				
N[C@@H](CCP(=O)(O)[C@H](O)c1cc(F)c(O)c([N+](=O)[O-])c1)C(=O)O	14	34.3	2.42			0.76	39
N[C@@H](CCP(=O)(O)C(O)c1ccc(C(F)(F)F)cc1)C(=O)O (some centres undefined)				34	2.3		
NC(c1csc([N+](=O)[O-])c1)P(=O)(O)CC[C@H](N)C(=O)O (some centres undefined)				1.8	2.2		
CCCCCCCCNC(c1cccc([N+](=O)[O-])c1)P(=O)(O)CC[C@H](N)C(=O)O (some centres undefined)	6.3	38	6.1				
N[C@@H](CCP(=O)(O)[C@@H](O)c1ccc(O)c([N+](=O)[O-])c1)C(=O)O	8.5	39.8	4.5			68.4	295
N[C@@H](CCP(=O)(O)C(O)c1ccc(O)nc1)C(=O)O (some centres undefined)	0.5	17	33				
N[C@@H](CCP(=O)(O)[C@H](O)c1ccc(O)c([N+](=O)[O-])c1)C(=O)O	61	31.4	0.5			3.6	62
NC(c1cccc([N+](=O)[O-])c1)P(=O)(O)CC[C@H](N)C(=O)O (some centres undefined)					4.1		
N[C@@H](CCP(=O)(O)C(O)c1cccc([N+](=O)[O-])c1)C(=O)O (mixture of isomers)	2				2.8		
N[C@@H](CCP(=O)(O)C(O)c1ccc(OCC(=O)O)cc1)C(=O)O (some centres undefined)	256						
N[C@@H](CCP(=O)(O)C(O)c1ccncc1)C(=O)O (some centres undefined)	1	26.2	28				
CCOc1cc(C(O)P(=O)(O)CC[C@H](N)C(=O)O)cc([N+](=O)[O-])c1O (mixture of isomers)	2.4	20					
N[C@@H](CCP(=O)(O)C(O)c1cc([N+](=O)[O-])ccc1O)C(=O)O (some centres undefined)				4.2	4.6		
CCCCCCNC(c1cccc([N+](=O)[O-])c1)P(=O)(O)CC[C@H](N)C(=O)O (some centres undefined)	0.9	22.8	25				
N[C@@H](CCP(=O)(O)C(O)c1ccc(N2CCOCC2)c([N+](=O)[O-])c1)C(=O)O (some centres undefined)				> 100		> 100	> 100
COc1ccc(C(O)P(=O)(O)CC[C@H](N)C(=O)O)cc1[N+](=O)[O-] (some centres undefined)	1	3.8	3.5	2.7	1.7		
N[C@@H](CCP(=O)(O)C(O)c1ccc([N+](=O)[O-])c(C(F)(F)F)c1)C(=O)O (some centres undefined)				0.98	2.4	2.9	> 100
N[C@@H](CCP(=O)(O)C(O)c1ccc([N+](=O)[O-])s1)C(=O)O (some centres undefined)				1.9	3.9	4.2	> 100
N[C@@H](CCP(=O)(O)Cc1cccc([N+](=O)[O-])c1)C(=O)O	2.5				5.4	3.2	> 100
Nc1ccc(C(O)P(=O)(O)CC[C@H](N)C(=O)O)cc1 (some centres undefined)	0.9	8.4	8.8	8.4	0.9		11.6
N[C@@H](CCP(=O)(O)[C@H](O)c1cccc([N+](=O)[O-])c1)C(=O)O	1.2	1.25	1			2.4	> 100
COc1ccc(C(O)P(=O)(O)CC[C@H](N)C(=O)O)cc1 (some centres undefined)	9.3	61	6.5			23	
N[C@@H](CCP(=O)(O)C(O)c1ccc(O)c([N+](=O)[O-])c1)C(=O)O (some centres undefined)	48	73	1.5		18		
N[C@@H](CCP(=O)(O)C(NCc1cccc2ccccc12)c1cccc([N+](=O)[O-])c1)C(=O)O (some centres undefined)	4.3	35.4	7.9				
N[C@@H](CCP(=O)(O)C(O)c1cccc([N+](=O)[O-])c1O)C(=O)O (some centres undefined)				21.2	0.92		
N#Cc1cccc(C(O)P(=O)(O)CC[C@H](N)C(=O)O)c1 (some centres undefined)				219	5.3		

Reference: ChEMBL document CHEMBL4033785, “Increased Potency and Selectivity for Group III Metabotropic Glutamate Receptor Agonists Binding at Dual sites” (J Med Chem, 2018)
